The record followed here is ChEMBL document CHEMBL2029264, “Indole-based fibrates as potential hypolipidemic and antiobesity agents” (J Med Chem, 2012).

Molecules are shown by their SMILES.

Series [1] concerns Rattus norvegicus. The series is described as follows: Toxicity in HFD-induced hyperlipidemic Charles Foster rat at 100 mg/kg/day, po administered for 4 weeks by macroscopic analysis. The format is organism-based. To be noted: in vivo, 672 h. Details: route oral. In a few lines:
(§1)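 Male Charles Foster rats (200−225 g) were fed a high-fat diet for 4 weeks, then dosed at 100 mg/kg/d alongside the same diet for 4 more weeks. Survival was monitored. After an overnight fast, blood was drawn and the animals were sacrificed. Macroscopic inspection and autopsy were then performed, with n = 6 per group.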

The test system of series [2] is Rattus norvegicus. The series is described as follows: Toxicity in HFD-induced hyperlipidemic Charles Foster rat at 100 mg/kg/day, po administered for 4 weeks by autopsy analysis. Details: route oral. The settings on record: in vivo, 672 h. The format is organism-based. In a few lines:
as §1

Regarding `CCOC(=O)C(C)Oc1ccc(C(c2cn(CC)c3ccccc23)c2cn(CC)c3ccccc23)cc1` (configuration not stated), the Activity entry in the series on Rattus norvegicus [1] and in the series on Rattus norvegicus [2] was “Non-toxic” each time.
